The term LD50 denotes the dose at which mortality reaches 50%.

Data on 15 compounds can be found in ChEMBL document CHEMBL1124483 (J Med Chem, 1989).

Each structure is given as a SMILES string.

This data set in a line: Lethal dose of the compound, when administered intraperitoneally in mice. The data set is classed as toxicity, organism-based. The settings on record: mouse, in vivo, ip. In outline:
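Male Swiss Webster mice (15–20 g), five per dose level, at least four dose levels, given ip injection (0.10 mL/10 g) in normal saline or saline/phosphate-buffered saline, with EtOH up to 2.5% final for some; solvent-only control group.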
In turn, `CC(C)(C)[C@H]1CC[C@@H](O)[C@H](N2CCC(c3ccccc3)CC2)C1` displayed an LD50 of 5.7 µmol/kg.
In turn, `OC1CC2CCCCC2CC1N1CCC(c2ccccc2)CC1` (racemic) displayed an LD50 of 2 µmol/kg.
Next, `CCC(O)CN1CCC(c2ccccc2)CC1` (stereo not given): 300 µmol/kg; `CC1(O)CCCC[C@H]1N1CCC(c2ccccc2)CC1` (stereo not given in full): more than 180 µmol/kg.
As for `OC1CCCCC1N1CCC(c2ccccc2)CC1` (racemic), the LD50 was found to be 16 µmol/kg.
For `CO[C@H]1CCC[C@@H](N2CCC(c3ccccc3)CC2)[C@@H]1O`, the median lethal dose (LD50) was 240 µmol/kg.
On to `COc1ccccc1N1CCN(C2CC3CCCCC3CC2O)CC1` (racemic; 68), for which the LD50 is 12 µmol/kg.
Compound `OC1CCCCC1N1CCC(Cc2ccccc2)CC1` (stereo not given) showed an LD50 of more than 180 µmol/kg.
`O[C@@H]1CCCC[C@H]1N1CCC(c2ccccc2)CC1` [VESAMICOL]: the LD50 was 12 µmol/kg.
The compound `O[C@H]1CCCC[C@@H]1N1CCC(c2ccccc2)CC1` returned an LD50 of more than 190 µmol/kg.
`CC(=O)Nc1cccc2c1CC(N1CCC(c3ccccc3)CC1)C(O)C2` (stereo not given) displayed an LD50 of 1.7 µmol/kg.
Under `OC1CCCCC1N1CC=C(c2ccc(Cl)cc2)CC1` (stereo not given) stands more than 340 µmol/kg.
On to `C[N+]1(C2CCCCC2O)CCC(c2ccccc2)CC1` (stereo not given), for which the LD50 is more than 180 µmol/kg.
Compound `OC1Cc2ccccc2CC1N1CCC(c2ccccc2)CC1` (stereo not given) displayed an LD50 of 1.2 µmol/kg.
Next, `OC1CCCC1N1CCC(c2ccccc2)CC1` (stereo not given): more than 200 µmol/kg.
